Reference: ChEMBL document CHEMBL1132814, “N-1 substituted pyrimidin-4-ones: novel, orally active inhibitors of lipoprotein-associated phospholipase A2” (Bioorg Med Chem Lett, 2000)
pIC50: −log10 of the molar value.

target: T1, Platelet-activating factor acetylhydrolase (Homo sapiens) (UniProt Q13093); test: Inhibition of Lipoprotein associated phospholipase A2 in human plasma at 100 nM; format: cell-free
T1 sequence (whole entry): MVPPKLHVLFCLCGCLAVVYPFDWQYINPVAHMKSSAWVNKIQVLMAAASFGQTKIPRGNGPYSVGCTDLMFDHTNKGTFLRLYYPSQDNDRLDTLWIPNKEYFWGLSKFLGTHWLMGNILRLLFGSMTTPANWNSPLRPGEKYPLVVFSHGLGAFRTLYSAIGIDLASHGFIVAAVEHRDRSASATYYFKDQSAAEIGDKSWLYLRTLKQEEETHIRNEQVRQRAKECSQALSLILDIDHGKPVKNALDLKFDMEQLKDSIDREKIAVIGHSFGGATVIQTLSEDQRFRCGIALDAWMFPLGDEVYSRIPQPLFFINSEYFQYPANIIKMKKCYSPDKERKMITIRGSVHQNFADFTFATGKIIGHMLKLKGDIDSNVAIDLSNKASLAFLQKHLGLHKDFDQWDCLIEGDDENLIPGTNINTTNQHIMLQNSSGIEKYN
Summary of the method: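 Whole plasma (human, or WHHL rabbit) mixed with compound in DMSO at a single concentration and preincubated 10 min at 37 °C before enzyme assay. Reaction ran 60 s in human plasma and 15 s in rabbit plasma, then stopped with CHCl3/MeOH (2:1). Released [3H]acetate was read by scintillation counting of the aqueous layer after chloroform extraction.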

inhibition [%]	SMILES
26	O=c1nc(SCc2ccc(F)cc2)n(Cc2ccco2)cc1Cc1cncnc1
28	Cn1cc(Cc2cncnc2)c(=O)nc1SCc1ccc(F)cc1
27	O=c1nc(SCc2ccc(F)cc2)n(CCc2ccccc2)cc1Cc1cncnc1

target: T2, Platelet-activating factor acetylhydrolase (Homo sapiens, UniProt Q13093); test: Inhibition of isolated human lipoprotein associated phospholipase A2
T2 sequence (Q13093 whole entry): T1 sequence (whole entry)

SMILES	pIC50
CCCCCCCCN(C)C(=O)Cn1cc(Cc2cncnc2)c(=O)nc1SCc1ccc(F)cc1	7.82
CCCCCCCN(C)C(=O)CCCn1cc(Cc2cncnc2)c(=O)nc1SCc1ccc(F)cc1	8.52
CCCCCCc1ccc(CCn2cc(Cc3cncnc3)c(=O)nc2SCc2ccc(F)cc2)cc1	7.92
O=C(CCCCCCCSc1nc(=O)c(Cc2cncnc2)cn1Cc1ccccc1)c1ccc(Cl)cc1	7.44
CCCCCCCNC(=O)Cn1cc(Cc2cncnc2)c(=O)nc1SCc1ccc(F)cc1	7.72
O=C(Cn1cc(Cc2cncnc2)c(=O)nc1SCc1ccc(F)cc1)NCCCCCCc1ccc(F)cc1	8.70
CCCCCCCC(=O)NCCn1cc(Cc2cncnc2)c(=O)nc1SCc1ccc(F)cc1	6.85
CCCCCCCNC(=O)NCCn1cc(Cc2cncnc2)c(=O)nc1SCc1ccc(F)cc1	7.15
CCCCCCCCC=CCCCCCCCCNC(=O)Cn1cc(Cc2cncnc2)c(=O)nc1SCc1ccc(F)cc1	9.00
COCCn1cc(Cc2cncnc2)c(=O)nc1SCCCCCCCC(=O)c1ccc(Cl)cc1	6.96
Cn1cc(Cc2cncnc2)c(=O)nc1SCCCCCCCC(=O)c1ccc(Cl)cc1	7.72
O=C(CCCCCCCSc1nc(=O)c(Cc2cncnc2)cn1CCCc1ccccc1)c1ccc(Cl)cc1	7.05
CCCCCCCCNC(=O)Cn1cc(Cc2cncnc2)c(=O)nc1SCc1ccc(F)cc1	8.15
CCn1cc(Cc2cncnc2)c(=O)nc1SCCCCCCCC(=O)c1ccc(Cl)cc1	7.41
CCCCCCCCCCCCCCCCCCNC(=O)CCCn1cc(Cc2cncnc2)c(=O)nc1SCc1ccc(F)cc1	8.40
CCCCCCCC/C=C/CCCCCCCCNC(=O)Cn1cc(Cc2cncnc2)c(=O)nc1SCc1ccc(F)cc1	8.70
CCCCCCCCCCCn1cc(Cc2cncnc2)c(=O)nc1SCc1ccc(F)cc1	7.72
O=C(CCCCCCCSc1nc(=O)c(Cc2cncnc2)cn1CCc1ccccc1)c1ccc(Cl)cc1	7.47
CCCCCCCCC=CCCCCCCCCNC(=O)CCCn1cc(Cc2cncnc2)c(=O)nc1SCc1ccc(F)cc1	9.40
CCCCCCCCCCNC(=O)CCCn1cc(Cc2cncnc2)c(=O)nc1SCc1ccc(F)cc1	10.00
CCCCNC(=O)CCCCCn1cc(Cc2cncnc2)c(=O)nc1SCc1ccc(F)cc1	6.59
O=C(CCCCCCCSc1nc(=O)c(Cc2cncnc2)cn1Cc1ccco1)c1ccc(Cl)cc1	7.80
CCCCCCCC/C=C/CCCCCCCCNC(=O)CCCn1cc(Cc2cncnc2)c(=O)nc1SCc1ccc(F)cc1	9.15

More lines, now with the values ahead:

pIC50	SMILES
6.96	O=c1nc(SCc2ccc(F)c(F)c2)n(CCc2ccccc2)cc1Cc1cncnc1
6.18	Cn1cc(Cc2cncnc2)c(=O)nc1SCc1ccccc1
6.02	O=c1nc(SCc2cccc(Cl)c2)n(Cc2ccco2)cc1Cc1cncnc1
6.52	O=c1nc(SCc2ccc(F)cc2)n(Cc2ccco2)cc1Cc1cncnc1
6.35	O=c1nc(SCc2ccccc2F)n(Cc2ccco2)cc1Cc1cncnc1
5.92	COCCn1cc(Cc2cncnc2)c(=O)nc1SCc1ccccc1
6.55	Cn1cc(Cc2cncnc2)c(=O)nc1SCc1ccc(F)cc1
6.70	O=c1nc(SCc2ccc(F)cc2)n(CCc2ccccc2)cc1Cc1cncnc1
6.52	O=c1nc(SCc2ccccc2)n(CCCc2ccccc2)cc1Cc1cncnc1
6.46	O=c1nc(SCc2ccccc2)n(CCc2cccs2)cc1Cc1cncnc1
6.60	O=c1nc(SCc2ccc(F)cc2)n(CCc2cccs2)cc1Cc1cncnc1
6.68	O=c1nc(SCc2ccccc2)n(CCc2ccccc2)cc1Cc1cncnc1
7.60	O=c1nc(SCc2ccc(F)cc2)n(CCCCCCCCCc2ccccc2)cc1Cc1cncnc1
6.68	O=c1nc(SCc2ccccc2)n(Cc2cccs2)cc1Cc1cncnc1
6.35	O=c1nc(SCc2ccccc2)n(Cc2ccccc2)cc1Cc1cncnc1
6.63	O=c1nc(SCc2ccc(F)c(F)c2)n(Cc2ccco2)cc1Cc1cncnc1
7.96	O=C(CCCCCCCSc1nc(=O)c(Cc2cncnc2)cn1Cc1cccs1)c1ccc(Cl)cc1
6.60	O=c1nc(SCc2cccc(F)c2)n(Cc2ccco2)cc1Cc1cncnc1
5.85	O=c1nc(SCc2ccc(Cl)cc2)n(Cc2ccco2)cc1Cc1cncnc1
